Screening results: PubChem BioAssay, The Scripps Research Institute Molecular Screening Center
SIAE inh: blocks human sialic acid acetylesterase; Q9HAT2; AID 1053197; SIAE FP-Rh probe binding, fluorescence polarization; inhibition, % at 9.66 µM; 0.69% of 370,000 active;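 active = inhibition above a cutoff: mean of compounds within the control limits plus 3 SD of those, cut at about 17% in these data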
TDP2 inh: TDP2 (human) inhibition, absorbance primary screen. O95551. recombinant TDP2, T5PNP hydrolysis, p-nitrophenol absorbance 415 nm. inhibition, % at 12.8 µM. 0.34% of 370,000 active;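 active = inhibition above the mean of all tested compounds plus 3 SD, set per campaign, cut at about 25% in these data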
Target sequence (O95551 whole entry, looked up): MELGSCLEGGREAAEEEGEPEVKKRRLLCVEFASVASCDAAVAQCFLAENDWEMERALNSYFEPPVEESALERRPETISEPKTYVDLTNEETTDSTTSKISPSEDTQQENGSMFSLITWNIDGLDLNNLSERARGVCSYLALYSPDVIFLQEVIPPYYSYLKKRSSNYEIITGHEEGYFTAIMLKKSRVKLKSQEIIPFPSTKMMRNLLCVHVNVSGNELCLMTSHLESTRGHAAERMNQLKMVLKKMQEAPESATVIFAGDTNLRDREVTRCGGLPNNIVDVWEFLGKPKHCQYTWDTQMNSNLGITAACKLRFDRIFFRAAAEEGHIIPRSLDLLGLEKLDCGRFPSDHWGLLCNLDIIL
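Assay system: Recombinant human TDP2 | Quantity: 120 nM TDP2 per well | Incubation: 2 h at 37 °C | Signal: Epi absorbance | Evaluation: Percent inhibition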
MBD2 DNA inh: blocks human MBD2 binding to methylated DNA; AID 686964; inhibition, % at 4.4 µM; 0.31% of 370,000 active; TR-FRET, MBD2 binding to methylated oligonucleotide; Q9UBB5; in the data active = inhibition above about 13%
LEDGF integ inh: blocks HIV-1 LEDGF/p75-dependent DNA integration; 0.64% of 370,000 active; inhibition, % at 3.7 µM; TR-FRET IN-LEDGF/p75 DNA integration, Eu/Cy5;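 active = inhibition above the screen-wide mean plus 3 SD, cut at about 13% in these data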;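 also: signal is the Cy5 over europium emission ratio at 671 and 618 nm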
UHRF1 binding: human UHRF1 methylated DNA binding inhibitors | Q96T88 | UHRF1 binding to methylated oligo, TR-FRET | inhibition, % at 4.4 µM | 0.75% of 370,000 active; in the data active = inhibition above about 21%;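 also: UHRF1 SRA domain binding a hemimethylated CpG hairpin DNA probe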
PRMT1 FP inh: inhibitors of human PRMT1. recombinant PRMT1, activity-based probe fluorescence polarization. inhibition, % at 2.79 µM. 1.3% of 370,000 active. AID 652257;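 active = inhibition above about 21% made by adding two undisclosed values, limit read from the data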
IN multimer up: counter-screen for LEDGF/p75 integration inhibitors: HIV-1 integrase multimerization activators; shares compounds with LEDGF integ inh; TR-FRET HIV-1 integrase multimerization, biochemical; activation, % at 7.7 µM; 17% of 2,000 active; AID 1053131; in the data active = activation above about 8.9%
TR-FRET interf: optically interferes with TR-FRET readout in LEDGF counter-screen | 2,000 tested, under 10 active | AID 1053135 | inhibition, % at 7.7 µM | TR-FRET optical interference counterscreen, HIV-1 IN multimerization | shares compounds with LEDGF integ inh;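 active = inhibition above the mean over all tested compounds plus 3 SD, which no compound reached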
LEDGF integ conf: confirmation of HIV-1 LEDGF/p75-dependent integration inhibitors; shares compounds with LEDGF integ inh; TR-FRET LEDGF/p75-dependent HIV-1 integration, biochemical; inhibition, % at 3.7 µM; 36% of 2,000 active; in the data active = inhibition above about 14%
Hits are given with their value; . = inactive; / = no result given. In the library only some 3.3% were active in any assay of this set; here they are far more common.

SMILES	SIAE inh	TDP2 inh	MBD2 DNA inh	LEDGF integ inh	UHRF1 binding	PRMT1 FP inh	IN multimer up	TR-FRET interf	LEDGF integ conf
O=C(NCCc1ccccc1)C(=O)NCC1CCCO1 (stereo not drawn)	.	.	.	84	.	.	.	.	.
CCCCCOC(=O)CC(C(=O)OCCCCC)N1CCCCC1 (stereo not drawn)	.	.	.	14	.	.	.	.	.
Oc1cccc(Nc2ccccc2)c1	.	.	.	16	.	.	26	.	.
CCOC(=O)[C@@]12CCCC3=C1N(CCC3)C(=O)[C@H]2CC(=O)N1CCN(C(=O)C2CC2)CC1	.	.	.	.	.	.	/	/	/
Oc1ccc(/C=N/N2CCOCC2)c(O)c1O	.	.	.	52.0	.	.	.	.	17.8
CCCCOCCCNC(=O)C[C@H]1C[C@@]2(C(=O)OC)C(=C[C@H](COCc3ccccc3)O[C@@H]2C)N(Cc2ccc(Cl)cc2Cl)C1=O	.	.	.	.	.	.	/	/	/
CNC(=O)COC(=O)COc1ccc2c(C)cc(=O)oc2c1	.	.	.	.	.	.	/	/	/
Cc1ccc(-c2nnc(SCC(=O)Nc3ccc4c(c3)OCCO4)n2-c2ccc(C)cc2)cc1	.	.	.	.	.	.	/	/	/
O=C1CC(c2ccco2)CC(O)=C1C=NCC1NCCc2ccccc21 (stereo not drawn)	.	.	.	23.1	.	.	.	.	.
O=C(NCCN1CCOCC1)c1ccc2c(c1)N(Cc1ccccc1F)C(=O)c1ccccc1S2	.	.	.	.	.	.	/	/	/
C/C(C=NNC(=O)c1cc(-c2ccc(Cl)cc2)n[nH]1)=C\c1ccccc1	.	.	.	.	.	.	/	/	/
Cc1ccc(C)c(NC(=O)[C@@H]2CCCN2S(=O)(=O)c2cccc3cccnc23)c1	.	.	.	.	.	.	/	/	/
COCC1CN(CCc2ccc(F)cc2)S(=O)(=O)c2c(F)cccc2O1 (stereo not drawn)	.	.	.	18	.	.	.	.	.
O=C(NCCCN1CCCC1=O)c1cc2nc(-c3ccco3)cc(C(F)(F)F)n2n1	.	.	.	19.5	.	.	.	.	.
COc1ccc(CNC(=O)CSc2nc3c([nH]2)c(=O)n(C)c(=O)n3C)cc1	.	.	.	.	.	.	/	/	/
O=C1c2[nH]nc(-c3ccccc3)c2C(c2ccc(F)cc2)N1Cc1ccccc1 (stereo not drawn)	.	.	.	.	.	.	/	/	/
Cc1ccc(Cc2c(-c3ccc(Br)cc3)nc3ccc(Cl)cn23)cc1	.	.	.	14.2	.	.	.	.	.
CCCCCn1c(=O)[nH]c2cc(C(=O)N3CCN(c4ccc(C(C)=O)cc4)CC3)ccc2c1=O	.	.	.	.	.	.	/	/	/
CCCCN1CC[C@@H](C)Oc2cc(Br)ccc2S1(=O)=O	.	.	.	.	.	.	/	/	/
C[C@H](O)[C@@H]1CN2CCc3ccc(-c4ccc5c(c4)OCO5)cc3[C@@H]2C[C@@H]1N(C)CC1CCCCC1	.	.	.	.	.	.	/	/	/
CCOC(=O)[C@@]12CCCC=C1N(CCc1ccc(Cl)cc1)C(=O)[C@H]2CC(=O)NCCc1ccccc1OC	.	.	.	.	.	.	/	/	/
CCCCC(=O)NC(c1ccc(Cl)cc1Cl)c1ccc2cccnc2c1O (stereo not drawn)	.	.	.	.	.	.	/	/	/
CCC1CCc2sc(C(=O)NCC(c3ccc(OC)cc3)N3CCOCC3)cc2C1 (stereo not drawn)	.	.	.	62	.	.	.	.	.
C/C=C\C=C/C(=O)Nc1cccc(C2=NOC3(C2)C[C@@H](C(N)=O)N(C(=O)COc2ccc(Cl)cc2)C3)c1 (stereo partly drawn)	.	.	.	.	.	.	/	/	/
CCCC(=O)N1CCCC1(C)C(=O)Nc1cc(C)ccc1C (stereo not drawn)	.	.	.	85	.	.	.	.	.
SMILES	SIAE inh	TDP2 inh	MBD2 DNA inh	LEDGF integ inh	UHRF1 binding	PRMT1 FP inh	IN multimer up	TR-FRET interf	LEDGF integ conf
CC(=O)N(C)c1ccc(N=Cc2cc3c(cc2[N+](=O)[O-])OCO3)cc1	.	37.4	.	43.0	.	.	.	.	51.3
CCOC(=O)[C@@]12CCC3=C1N(CCC3)C(=O)[C@H](CC(=O)NCc1cccc(C(F)(F)F)c1)C2	.	.	.	.	.	.	/	/	/
COc1ccc(CC(/C=C/c2ccc(F)cc2)c2ccccc2)cc1 (stereo not drawn)	.	.	.	.	.	.	/	/	/
COCCCNC(=O)C[C@H]1C[C@@]2(C(=O)OC)C(=C[C@H](C(C)(C)C)O[C@@H]2C)N(Cc2ccco2)C1=O	.	.	.	.	.	.	/	/	/
O=C(/C=C/c1cccs1)Nc1nc(-c2ccccc2)cs1	.	.	.	.	.	.	/	/	/
Cc1ccc(NC(=O)C(=O)NCC2CCCO2)cc1C (stereo not drawn)	.	.	.	78	.	.	.	.	.
Cc1ccc(/C=C2\SC(=S)N(C3CCS(=O)(=O)C3)C2=O)o1 (stereo not drawn)	.	.	.	24	.	.	.	.	.
O=C(Nc1ccccc1-c1ccccc1)c1cccc(C(F)(F)F)c1	.	.	.	.	.	.	/	/	/
COCCN(CCOC)C(=O)[C@H](CCc1ccccc1)NC(=O)[C@H]1O[C@@H](n2cnc3c(N)ncnc32)[C@H](O)[C@@H]1O	.	.	.	.	.	.	/	/	/
Cc1cccc(-n2c(C)n[nH]c2=S)c1	.	.	.	.	.	.	/	/	/
NC(=O)c1ccsc1NC(=O)c1ccc(S(=O)(=O)N2CCCCC2)cc1	.	.	.	22	.	.	.	.	.
CCNC(=S)N1CCc2cc(OC)c(OC)cc2C1COc1ccc(OC)cc1 (stereo not drawn)	.	.	.	.	.	.	/	/	/
CCOc1ccc(S(=O)(=O)NCCC(=O)N2CCN(c3ncccn3)CC2)cc1	.	.	.	77	.	.	.	.	.
COc1ccc(-c2cc(-c3nnc(SCC(=O)Nc4ccc(-c5nc6ccc(C)cc6s5)cc4)n3N)[nH]n2)cc1	.	.	.	.	.	.	/	/	/
CCN(CCn1cccn1)Cc1c(C(=O)N2CCCCCCC2)nc2ccc(Cl)cn12	.	.	.	27	.	.	.	.	.
O=C(/C=C/c1ccco1)Oc1cccc2cccnc12	.	.	.	14	.	.	.	.	.
Nc1[nH]c(C(=O)c2ccc(Cl)cc2)c(-c2ccc(Br)cc2)c1C(=O)NCc1ccc(Cl)cc1Cl	.	.	.	.	.	.	/	/	/
Clc1ccc2nc(-c3ccccc3)c(Cc3ccccc3)n2c1	.	.	.	27.2	.	.	.	.	.
